From PubChem
Rows were chosen to be rich in hits. Some 1.6% of all compounds tested hit in one or more screens of this group.
PKA-R1A act – PKA-R1A complex activation; P00514+P68181; PKA-R1A dissociation, Cy5-IP20 fluorescence polarization; scaled: DMSO 0%, 113 µM cGMP 100%; activation, % at 11.4 µM; 340,000 compounds, 0.083% hits;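 active = percent activation above the mean of all tested compounds plus 3 SD, cut at about 19% in these data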;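 also: higher means more PKAc released from R1A so a rise in polarization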
HNF4A DNA FP – change in binding of human HNF4 alpha to DNA. HNF4a-FITC DNA binding, fluorescence polarization, 1 h. activity change, % at 10 µM. 360,000 compounds, 0.3% hits. AID 1224865; in the data active = activity change above about 30%, passing the limit was not always enough
Target sequence (P41235 whole entry, looked up): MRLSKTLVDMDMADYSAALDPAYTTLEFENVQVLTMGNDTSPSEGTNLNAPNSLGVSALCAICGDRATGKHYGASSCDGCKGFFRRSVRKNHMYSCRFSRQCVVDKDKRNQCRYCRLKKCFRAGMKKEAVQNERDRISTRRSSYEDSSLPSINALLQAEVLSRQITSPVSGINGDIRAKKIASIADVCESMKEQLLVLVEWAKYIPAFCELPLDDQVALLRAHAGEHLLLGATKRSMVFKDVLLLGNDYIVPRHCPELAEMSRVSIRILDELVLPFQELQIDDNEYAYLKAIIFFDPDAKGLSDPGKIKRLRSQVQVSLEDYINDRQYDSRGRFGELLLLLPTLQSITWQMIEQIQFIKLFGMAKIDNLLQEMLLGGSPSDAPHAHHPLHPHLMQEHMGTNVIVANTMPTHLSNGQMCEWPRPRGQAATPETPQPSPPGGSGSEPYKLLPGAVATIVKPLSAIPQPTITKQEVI
PKA-R2B act – PKA-R2B complex activation; AID 504700; 340,000 compounds, 0.079% hits; PKA-R2B holoenzyme dissociation, Cy5-IP20 fluorescence polarization; R2B truncated from residue 108, S112A mutant; 0% DMSO only, 100% 113 µM cGMP; activation, % at 11.4 µM;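 active = activation above a cutoff set at the mean over all compounds plus 3 SD, cut at about 18% in these data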;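 also: higher means more holoenzyme dissociation and a rise in polarization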
TPT1 inh – blocks Candida albicans tRNA 2'-phosphotransferase; recombinant caTPT1, FP RNA substrate dephosphorylation; inhibition, % at 5 µM; 300,000 compounds, 0.81% hits;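 active = inhibition above the mean of all tested compounds plus 3 SD, set per screening campaign, cut at about 24% in these data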
CSN inh – blocks human CSN-mediated cullin deneddylation. Q92905. Purified CSN, SCF-Nedd8-OG deneddylation, fluorescence polarization. inhibition, % at 12.5 µM. 360,000 compounds, 0.38% hits;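 active = pattern-corrected inhibition above about 35%, with an unprinted fluorescence ratio check between 0.5 and 1.5, limit read from the data, passing the limit was not always enough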
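Schedule: reaction 90 min, room temperature / Assay system: HEK293T-derived human Csn5 enzyme / Input: Csn5 at 0.24 nM final / Measure: inhibition of Csn5 cleavage, % / Control set: substrate-only high control, full reaction low control / Technique: fluorescence polarization of the substrate / Buffer or medium: Tris/NaCl/DTT buffer, pH 7.5 / Reagent: SCFSkp2-Nedd8OG substrate at 10 nM final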
Rpn11 inh – blocks the human proteasome subunit Rpn11. AID 588493. calls only at 20 µM. O00487. human 26S proteasome, Ub4-pepOG fluorescence polarization; 20S core pre-blocked with epoxomicin. 360,000 compounds, 0.59% hits;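 active = inhibition at 20 µM, scaled to each plate's controls, above about 33%, limit read from the data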
R1A FP artifact – counter-screen for PKA-R1A activators: fluorescence polarization artifacts; AID 504799; Cy5-IP20 peptide alone, fluorescence polarization artifact counterscreen; activation, % at 11.4 µM; 280 compounds, 7% hits; shares compounds with PKA-R1A act;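 active = mean activation over triplicate runs exceeds the adjusted cutoff derived for the parent primary screen, cut at about 19% in these data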;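 also: no PKA protein present so any polarization rise reflects compound interference; higher means stronger polarization artifact and likely false positive in parent screen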
PKA-R1A confirm – PKA-R1A complex activation, confirmation; shares compounds with PKA-R1A act; Cy5-IP20 fluorescence polarization, PKA-R1A holoenzyme dissociation; activation, % at 11.4 µM; 280 compounds, 9% hits; AID 504800;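 active = mean activation over replicate wells exceeds the adjusted hit threshold taken from the earlier primary screen, cut at about 20% in these data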
Of the large screens only hits and unclear results are named; the others gave an inactive call (follow-up assays come after a bar, where shown).

Cc1ccc(S(=O)(=O)n2cnc(C)c2)cc1	PKA-R1A act 20 | R1A FP artifact inactive | PKA-R1A confirm inactive
C/C(=N\NC(=O)c1ccoc1C)c1ccc(Cl)s1	PKA-R1A act 20 | R1A FP artifact inactive | PKA-R1A confirm inactive
Cc1ccc(CN(C)C(=O)CCNS(=O)(=O)c2ccccc2)o1	none (no result: TPT1 inh)
COCc1c(C(=O)Nc2ccc3nc(N4CCOCC4)sc3c2)oc2ccccc12	none (no result: TPT1 inh)
COc1ccc(Nc2cc(C)nc3ncnn23)cc1Cl	PKA-R1A act 22 | R1A FP artifact inactive | PKA-R1A confirm inactive
CN(C)c1ccc(C(=O)NCCCSc2ccccc2)cc1	PKA-R1A act 20 | R1A FP artifact inactive | PKA-R1A confirm inactive
COc1ccc(C)cc1NC(=O)CO/N=C(\N)CC(=O)Nc1ccccc1OC	PKA-R1A act 20 (no result: TPT1 inh) | R1A FP artifact inactive | PKA-R1A confirm inactive
CC(C)[C@H](NC(=O)c1ccco1)C(=O)N(C)Cc1c(F)cccc1Cl	none
O=C(NNC(=S)Nc1cccc(Cl)c1)c1ccccc1	PKA-R1A act 20 | R1A FP artifact inactive | PKA-R1A confirm inactive
Cc1ccc(-c2cc(C(=O)N3CCOCC3)no2)cc1	PKA-R1A act 21 | R1A FP artifact inactive | PKA-R1A confirm inactive
O=C(CSc1ccc(-c2ccncc2)nn1)N1CCCCC1	PKA-R1A act 18.8 | R1A FP artifact inactive | PKA-R1A confirm inactive
CC1(C)C[C@@H](O)CC2(C1)C[C@]1(C)CC(O)[C@H]2C(C)(C)C1 (stereo partly specified)	none (no result: PKA-R1A act, PKA-R2B act)
O=C(NCc1ccc2c(c1)OCO2)c1ccc2c(c1)S(=O)(=O)c1ccccc1C2=O	PKA-R1A act 21.8 | R1A FP artifact inactive | PKA-R1A confirm inactive
COc1ccccc1CNC(=O)C(=O)Nc1ccc(C(=O)N2CCC(C)CC2)cc1	none
CCn1cc([N+](=O)[O-])c(C(=O)Nc2c(C)nn(Cc3cccc(F)c3)c2C)n1	PKA-R1A act 19 | R1A FP artifact inactive | PKA-R1A confirm inactive
Cc1ccc(C(C(=O)NC2CCCC2)N(C(=O)c2csnn2)c2ccccc2)o1 (stereo unspecified)	PKA-R1A act 20 | R1A FP artifact inactive | PKA-R1A confirm inactive
COc1cccc2c1Oc1ncccc1N(C(=O)CCC(=O)NCc1cccc(C)c1)C2	none
O=C(CCNC(=O)C1CCN(S(=O)(=O)c2ccccc2)CC1)NCc1cccnc1	none (no result: TPT1 inh)
O=C(NCc1ccco1)C1CC2CCC1C2 (stereo unspecified)	PKA-R1A act 20 | R1A FP artifact inactive | PKA-R1A confirm inactive
Cc1ccc(CNC(=O)CS(=O)(=O)Cc2nc(-c3ccc(C)cc3)oc2C)cc1	none
Cc1nc(-c2ccccc2)sc1C1(C)CC(c2ccc(OC(F)(F)F)cc2)=NO1 (stereo unspecified)	PKA-R1A act 19 | R1A FP artifact inactive | PKA-R1A confirm inactive
CC(=O)c1ccc(NC(=O)CSc2nc3nc(C)cc(C)n3n2)cc1	PKA-R1A act 19 | R1A FP artifact inactive | PKA-R1A confirm inactive
Cc1cc(/C=C(\C#N)C(=O)NCc2ccco2)c(C)n1-c1ccc(C(=O)O)cc1	none
Cc1ccc2c(c1)N(CC(=O)OCC(=O)NCc1ccccc1)C(=O)CO2	none
CCOC(=O)C1=C(C)N=c2s/c(=C/c3cccc(OCC(=O)O)c3)c(=O)n2C1c1ccc(F)cc1 (stereo unspecified)	none (no result: PKA-R1A act, HNF4A DNA FP, PKA-R2B act, CSN inh, Rpn11 inh)
O=C(/C=C/c1ccccc1Cl)NCc1cccs1	none
COc1ccc2c(c1)c1ccccc1n2C	none
Cc1cc(C)n(C(=O)CCCCCCCCC(=O)n2nc(C)cc2C)n1	none
CN(C)CCNC(=O)c1c(CSc2ccc(Cl)cc2)noc1C(=O)NCc1ccccc1	PKA-R1A act 20 | R1A FP artifact inactive | PKA-R1A confirm inactive
